We go through nine molecules from ChEMBL document CHEMBL1799978, “Akt-dependent anabolic activity of natural and synthetic brassinosteroids in rat skeletal muscle cells” (J Med Chem, 2011).

The source made the active and inactive calls.

For series [1], the system named is L6. Nature of the series: Activation of Akt phosphorylation at Ser473 in rat L6 cells at 10 uM after 1 hr by Western blot analysis. In kind it is cell-based. Summed up:
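Differentiated L6 myotubes exposed to 10 μM compound for 1 h; IGF-1 6.5 nM for 10 min served as positive control. Lysis in ice-cold RIPA with 10 mM NaF, 2 mM orthovanadate, 1 mM PMSF and protease inhibitors, spun 12,000 g 20 min 4°C. Lysates normalized to 50 μg soluble protein, immunoblotted for phospho-Akt (Ser473); stripped blots reprobed for total Akt as loading control; ECL detection.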
(In general: A western blot detects proteins with antibodies after separation by electrophoresis.)

The test system of series [2] is L6. Briefly: Cytotoxicity against rat L6 cells up to 30 uM after 24 hrs by MTT assay. The format is cell-based. The settings on record: l6, 24 h. In outline:
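Fully differentiated L6 myotubes (myoblasts fused after 7–9 d in 2% serum) treated with compounds up to 30 μM against 0.1% ethanol vehicle. Viability by MTT assay in triplicate, read at 550 nm, alongside cytological observation.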
(Tetrazolium dyes change colour on reduction, which living cells bring about.)

Series [3] deals with L6. Briefly: Increase in protein synthesis in rat L6 cells assessed as [3H]-phenylalanine incorporation at 10 uM after 4 hrs by scintillation counting relative to control. In kind it is functional. In outline:
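L6 myotubes (differentiated in 2% serum) washed with serum-free DMEM. Incubated 4 h with 0.5 μCi/mL [3H]-phenylalanine plus vehicle (0.1% ethanol), compound (0.3–30 μM, or 10 μM), or 6.5 nM IGF-1. Protein precipitated with 5% TCA, dissolved in 0.5 N NaOH, scintillation-counted, normalized to mg protein (BCA). Triplicate; ANOVA/Dunnett.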

The test system of series [4] is L6. Nature of the series: Decrease in protein degradation in rat L6 cells assessed as release of acid-soluble [3H]-phenylalanine into the media normalized by total protein at 10 uM after 4 hrs by scintillation counting relative to control. The format is functional. The arrangement: scale not given: the % may be the effect or the level left. In outline: (§1)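 L6 myoblasts differentiated 7–9 d in 2% serum into myotubes. Proteins labelled 16 h with 1.5 μCi/mL [3H]-phenylalanine, then washed. Cells treated 4 h in serum-free medium with vehicle (0.1% ethanol), compound (0.3–30 μM; single-point screen 10 μM), or 10 nM insulin. Medium TCA-precipitated and released [3H]-phenylalanine counted, normalized to mg cell protein (BCA). Triplicate; one-way ANOVA with Dunnett's test.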

The test system of series [5] is NIH3T3. Nature of the series: Cytotoxicity against mouse NIH/3T3 cells at 0.3 to 30 uM after 24 hrs by MTT assay. The format is cell-based. Conditions: nih3t3, 24 h. Summed up: (§2)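 NIH-3T3 murine fibroblasts grown in DMEM with 10% FBS at 37°C in 5% CO2. Exposed to 0.3–30 μM for 24 h at 37 °C. MTT read at 550 nm. Absorbance expressed relative to vehicle control cells (taken as 100% proliferation). n=6 from repeated experiments.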

The subject of series [6] is L6. Briefly: Increase in protein synthesis in rat L6 cells assessed as [3H]-phenylalanine incorporation at 0.3 to 30 uM after 4 hrs by scintillation counting relative to control.
The subject of series [7] is L6. Nature of the series: Decrease in protein degradation in rat L6 cells assessed as release of acid-soluble [3H]-phenylalanine into the media normalized by total protein at 1 uM after 4 hrs by scintillation counting relative to control. The format is functional. The arrangement: scale not given: the % may be the effect or the level left. Summed up:
as §1

For series [8], the system named is L6. Nature of the series: Decrease in protein degradation in rat L6 cells assessed as release of acid-soluble [3H]-phenylalanine into the media normalized by total protein at 0.3 to 20 uM after 4 hrs by scintillation counting relative to control. In kind it is functional, cell-based. Summed up: as §1
In series [9] the test system is NIH3T3. Briefly: Cytotoxicity against mouse NIH/3T3 cells after 24 hrs by MTT assay. The settings on record: NIH3T3, 24 h. The format is cell-based. In outline: as §2
Series [10] concerns Rattus norvegicus. Briefly: Upregulation of Igf2 gene expression in Wistar rat at 60 mg/kg, po qd for 24 days by PCR analysis relative to control. The format is functional. Summed up:
(§3)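 Gastrocnemius muscle from male Wistar rats dosed orally with 60 mg/kg daily for 24 d, or vehicle. Conventional RT-PCR on individual muscle samples (n=5 per group), duplicate determinations. Compared with control by Student t test.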

In series [11] the test system is Rattus norvegicus. Briefly: Induction of Myf6 mRNA expression in Wistar rat at 60 mg/kg, po qd for 24 days by RT-PCR analysis relative to control. The format is functional. Summed up: as §3
In series [12] the test system is Rattus norvegicus. Nature of the series: Upregulation of Srebf1 gene expression in Wistar rat at 60 mg/kg, po qd for 24 days by PCR analysis relative to control. In kind it is functional. Summed up: (§4)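 Male Wistar rats gavaged daily 24 d with 60 mg/kg or vehicle (5% DMSO in corn oil). RNA from pooled (n=5) frozen gastrocnemius samples run on a rat insulin signaling PCR array (84 genes). Fold change computed as 2^(-ΔCt), with a 4-fold threshold.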

Series [13] relates to Rattus norvegicus. Briefly: Induction of Myod1 mRNA expression in Wistar rat at 60 mg/kg, po qd for 24 days by RT-PCR analysis relative to control. The format is functional. In outline: as §3
For series [14], the system named is Rattus norvegicus. Nature of the series: Induction of Myog mRNA expression in Wistar rat at 60 mg/kg, po qd for 24 days by RT-PCR analysis relative to control. In kind it is functional. In outline: as §3
The subject of series [15] is Rattus norvegicus. Briefly: Induction of Myf5 mRNA expression in Wistar rat at 60 mg/kg, po qd for 24 days by RT-PCR analysis relative to control. In kind it is functional. In outline:
as §3

The subject of series [16] is Rattus norvegicus. Nature of the series: Anabolic effect in Wistar rat assessed as increase in lean body mass at 60 mg/kg, po qd for 24 days. In kind it is functional.
Series [17] concerns Rattus norvegicus. Briefly: Effect on Eif2b1 gene expression in Wistar rat at 60 mg/kg, po qd for 24 days by PCR analysis relative to control. The format is functional, organism-based. On the set-up: dose 60 mg/kg. Summed up:
as §4

The test system of series [18] is Rattus norvegicus. Nature of the series: Upregulation of Adar1d gene expression in Wistar rat at 60 mg/kg, po qd for 24 days by PCR analysis relative to control. In kind it is functional. Summed up:
as §4

The subject of series [19] is Rattus norvegicus. Nature of the series: Anabolic effect in Wistar rat assessed as increase in limb grip strength at 60 mg/kg, po qd for 24 days. In kind it is functional, organism-based. On the set-up: dose 60 mg/kg.
Series [20] deals with Rattus norvegicus. Nature of the series: Upregulation of Igfbp1 gene expression in Wistar rat at 60 mg/kg, po qd for 24 days by PCR analysis relative to control. In kind it is functional. Summed up: as §4
In series [21] the test system is Rattus norvegicus. Nature of the series: Upregulation of Fbp2 gene expression in Wistar rat at 60 mg/kg, po qd for 24 days by PCR analysis relative to control. The format is functional. In outline:
as §4

Turning to `CC(C)[C@@H](C)[C@H](O)[C@@H](O)[C@@H](C)[C@H]1CC[C@H]2[C@@H]3COC(=O)[C@H]4C[C@H](O)[C@H](O)C[C@]4(C)[C@H]3CC[C@]12C`, the result in the series on L6 [1] was Active. For the same molecule, the Activity entry in the series on L6 [2] is listed as “Non-toxic”; with L6 [3], 4%; in the series on L6 [4], -6%.

Consider `CC[C@H](C(C)C)[C@H](O)[C@@H](O)[C@@H](C)[C@H]1CC[C@H]2[C@@H]3COC(=O)[C@H]4C[C@H](F)CC[C@]4(C)[C@H]3CC[C@]12C`, for which the outcome with L6 [1] was Active. In addition, the Activity entry is “Toxic” in the series with NIH3T3 [5], “Non-toxic” in the series on L6 [2], 25% in the series on L6 [3] and -21% in the series with L6 [4].

Take `CC[C@@H](C(C)C)[C@@H](O)[C@H](O)[C@@H](C)[C@H]1CC[C@H]2[C@@H]3COC(=O)[C@H]4C[C@H](O)[C@H](O)C[C@]4(C)[C@H]3CC[C@]12C`: the result in the series on L6 [1] was Active. Besides, the Activity result in the series on L6 [2] is “Non-toxic”; in the series on L6 [3], 13%; in the series on L6 [4], -15%.

Take `CC[C@@H](C(C)C)[C@H](O)[C@@H](O)[C@@H](C)[C@H]1CC[C@H]2[C@@H]3CC(=O)[C@H]4C[C@H](F)CC[C@]4(C)[C@H]3CC[C@]12C`: the result in the series on L6 [1] was Active. For the same molecule, the Activity result with NIH3T3 [5] is “Toxic”; with L6 [2], “Non-toxic”; with L6 [3], 23%; with L6 [4] it was -16%.

Take `CC[C@@H](C(C)C)[C@H](O)[C@@H](O)[C@@H](C)[C@H]1CC[C@H]2[C@@H]3CC(=O)[C@H]4C[C@H](O)[C@H](O)C[C@]4(C)[C@H]3CC[C@]12C`: the Activity was 40.7% in the series with L6 [6]; 8.7% in the series with L6 [7]; “Non-toxic” in the series with NIH3T3 [5]; “Non-toxic” with L6 [2]; “Dose-dependent effect” with L6 [8]; 41% in the series with L6 [3]. Also, the Activity in the series on L6 [4] is listed as -23%. Also, in the series with L6 [1], the outcome was Active.

As to `CC(C)[C@@H](C)[C@@H](O)[C@H](O)[C@@H](C)[C@H]1CC[C@H]2[C@@H]3COC(=O)[C@H]4C[C@H](O)[C@H](O)C[C@]4(C)[C@H]3CC[C@]12C`, in the series with L6 [1], the result was Active. In addition, the Activity result is given as “Non-toxic” in the series with L6 [2], 12% in the series with L6 [3] and -7% in the series with L6 [4].

By IC50 is commonly meant the concentration at which inhibition is half-maximal. `CC[C@@H](C(C)C)[C@H](O)[C@@H](O)[C@@H](C)[C@H]1CC[C@H]2[C@@H]3CNC(=O)[C@H]4C[C@H](O)[C@H](O)C[C@]4(C)[C@H]3CC[C@]12C`: the outcome in the series with L6 [1] was Active. Moreover, the values for the Activity result in the series with L6 [2], in the series on L6 [3] and in the series on L6 [4] were “Non-toxic”, 21% and -1%, respectively. Half-maximal inhibition with NIH3T3 [9] (IC50) required 12.5 µM.

Take `CC[C@@H](C(C)C)[C@H](O)[C@@H](O)[C@@H](C)[C@H]1CC[C@H]2[C@@H]3CC(=O)N[C@H]4C[C@H](O)[C@H](O)C[C@]4(C)[C@H]3CC[C@]12C`: in the series with L6 [1], the result was Active. Further, the Activity entry is recorded as “Non-toxic” in the series on L6 [2], 3% with L6 [3] and -14% in the series on L6 [4].

In the case of `CC[C@@H](C(C)C)[C@H](O)[C@@H](O)[C@@H](C)[C@H]1CC[C@H]2[C@@H]3COC(=O)[C@H]4C[C@H](O)[C@H](O)C[C@]4(C)[C@H]3CC[C@]12C`, the “fold change (FC)” value in the series on Rattus norvegicus [10] turned out to be 1.4; with Rattus norvegicus [11] it was 1.3; in the series with Rattus norvegicus [12], 2.5; in the series with Rattus norvegicus [13] it was 2.1; in the series with Rattus norvegicus [14] it was 1.7; with Rattus norvegicus [15] it was 1.3. The “fold change (FC)” value was determined as 6.5 with Rattus norvegicus [18], 2.5 in the series on Rattus norvegicus [20] and 4.5 in the series on Rattus norvegicus [21]. Further, the Activity with L6 [6] is 36.9%; with L6 [7] it was 8.2%; in the series with NIH3T3 [5] it was “Non-toxic”; in the series on L6 [2] it was “Non-toxic”; in the series with Rattus norvegicus [16], 14.2%; with L6 [8] it was “Dose-dependent effect”. Also, the Activity in the series on L6 [3] is given as 37%; in the series with L6 [4], -24%. The outcome with L6 [1] and in the series with Rattus norvegicus [19] was Active. Also, the result with Rattus norvegicus [17] was inactive.
